These results are taken from ChEMBL document CHEMBL1126156, “Multivariate analysis by the minimum spanning tree method of the structural determinants of diphenylethylenes and triphenylacrylonitriles implicated in estrogen receptor binding, protein kinase C activity, and MCF7 cell proliferation” (J Med Chem, 1992).

Some results are limits rather than exact numbers.

The term Inhibition denotes how much of the control response was suppressed. For orientation: inhibition means how much of the control response was suppressed. What is called IC30 is the concentration at which the effect reaches the 30% level. By EC50 is commonly meant the concentration needed to bring the measured effect to its halfway point. Broadly, the IC50 is the concentration that inhibits the measured activity by half.

The subject of assay [1] is MCF7S. The assay is described as follows: Cytostatic activity against MCF-7 cell proliferation. The format is functional, Homo sapiens. Further details: concentration or dose not given beside the values. Summed up:
(§1)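 MCF-7 cells in phenol red-free charcoal-treated medium given 10⁻⁶ M E2 plus test compound (3–10 μM), 6 days of growth. DNA expressed as percent of E2-treated cells. IC30 is the concentration giving 30% inhibition. Percent inhibition taken at 10⁻⁵ M, or at 10⁻⁶ M in a second series. Means of two experiments.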

Assay [2] has as its system MCF7S. As to the kind of experiment: Agonistic activity in MCF-7 cell proliferation. Type of assay: functional, Homo sapiens. The method in brief: (§2)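 MCF-7 cells grown in phenol red-free medium with 5% dextran-coated charcoal-treated serum, tested 10 pM to 1 μM. DNA content read after growth. Agonism expressed relative to the maximum response with E2 (=100%), whatever the concentration. EC50 (50% of maximum response) taken from two separate experiments.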

Assay [3] is filed under the species Rattus norvegicus. As to the kind of experiment: Percent stimulation or inhibition of protein kinase C III activity for protamine sulfate in the presence of EGTA. On the set-up: concentration or dose not given beside the values. To be noted: values are per cent of control. The method in brief: (§3)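 Rat brain type III (α) PKC, purified, with protamine sulfate as substrate and 0.5 mM EGTA in place of Ca2+, phosphatidylserine and diolein; 5 mM magnesium acetate, 10 μM [32P]ATP. Most compounds at 10⁻⁴ M; percent of control activity.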

For assay [4], the target named is T1, Protein kinase C, PKC; classical (Rattus norvegicus) (UniProt P05696+P68403+P63319). The assay is described as follows: (§4) Percent stimulation or inhibition of protein kinase C with [Ca2+] for phosphatidylserine and diolein(PS+DO). The format is protein assay. The settings on record: for residual activity: values are per cent of control. Summed up: (§5)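 Type III (α) PKC purified from rat brain soluble fraction, assayed with calf thymus H1 histone, 0.1 mM Ca2+, 5 mM magnesium acetate, 10 μM [32P]ATP, 2 μg/mL phosphatidylserine plus 0.2 μg/mL diolein. Compounds mostly at 10⁻⁴ M; activity expressed as percent of control.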

Assay [5] is filed under the species Rattus norvegicus. The assay is described as follows: Percent stimulation or inhibition of protein kinase C with EGTA for protamine sulfate. The settings on record: concentration not given here. Summed up: as §3
Assay [6] has as its target T1, Protein kinase C, PKC; classical (Rattus norvegicus). Described as §4. To be noted: values are per cent of control. Further details: concentration or dose not given beside the values. The format is protein assay. The method in brief:
as §5

Assay [7] has the same target. As to the kind of experiment: Percent stimulation or inhibition of protein kinase C with [Ca2+] for phosphatidylserine (PS). Type of assay: protein assay. Summed up: (§6)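 Purified type III (α) PKC from rat brain soluble fraction. Substrate calf thymus H1 histone with 0.1 mM Ca2+, 5 mM magnesium acetate, 10 μM [32P]ATP and 2 μg/mL phosphatidylserine, no diolein. Most compounds at 10⁻⁴ M, given as percent of control activity.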

For assay [8], the system named is MCF7S. As to the kind of experiment: Cytostatic activity against MCF-7 cell proliferation. Type of assay: functional, Homo sapiens. Summed up:
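MCF7 (ER-positive) human breast cancer cells grown in 24-well plates in phenol red-free medium with 5% dextran-coated charcoal, with 10⁻⁶ M E₂ added. Cells exposed to compound for 6 days, then DNA measured and expressed as percent of E₂-alone DNA. Triplicate wells per experiment; values are means of two experiments.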

The target of assay [9] is T1, Protein kinase C, PKC; classical (Rattus norvegicus). The assay is described as follows: The percent stimulation or inhibition of protein kinase C III activity was determined for phosphatidylserine (PS) and diolein(PS+DO) in the presence of [Ca2+]. The format is protein assay. On the set-up: concentration or dose not given beside the values. The settings on record: values are per cent of control. The method in brief:
as §5

Assay [10] has the same target. As to the kind of experiment: Percent stimulation or inhibition of protein kinase C III activity for phosphatidylserine (PS) in the presence of [Ca2+]. Type of assay: protein assay. On the set-up: concentration or dose not given beside the values. The settings on record: values are per cent of control. The method in brief: as §6
Assay [11] deals with BT-20. The assay is described as follows: (§7) Cytotoxic effect on ER-negative BT20 cell proliferation. The format is functional. The settings on record: Homo sapiens. Summed up:
(§8)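 ER-negative BT20 cells, no E2, test compound at 3–10 μM for 6 days. DNA read as percent of untreated control. IC30 is the concentration inhibiting growth by 30%; percent inhibition taken at 10⁻⁵ M. Means of two experiments, triplicate wells.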

For assay [12], the system named is BT-20. The assay is described as §7. The format is functional, Homo sapiens. Further details: concentration or dose not given beside the values. The method in brief: as §8
Assay [13] deals with Estrogen receptor (Bos taurus) (UniProt Q9XSB5+P49884). The assay is described as follows: Relative binding affinity for calf uterus estrogen receptor after 2 hr at 0 degree C. Type of assay: protein assay. Summed up:
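Calf uterus cytosol ER incubated 2 h at 0 °C with [6,7-3H]-17β-estradiol and competitor. RBA given relative to estradiol (=100%), mean of at least four determinations.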

Assay [14] has as its system MCF7S. As to the kind of experiment: Cytotoxic effect on MCF-7 cell proliferation. The format is functional. To be noted: Homo sapiens. Summed up:
as §1

Assay [15] concerns MCF7S. The assay is described as follows: (§9) Antagonist activity against MCF-7 cell proliferation. The format is functional, Homo sapiens. Summed up: (§10)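 Phenol red-free MCF-7 cultures with 5% dextran-coated charcoal-treated serum, stimulated by 0.1 nM E2. Proliferation read as DNA content after 8 days relative to E2 alone. Percent antagonism is the inhibition at 10⁻⁶ M test compound versus 10⁻¹⁰ M E2. IC50 (50% of maximum response) from two separate experiments.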

Assay [16] deals with MCF7S. The assay is described as follows: Agonist activity against MCF-7 cell proliferation. The settings on record: Homo sapiens. The format is functional, cell-based. The method in brief: as §2
The test system of assay [17] is MCF7S. The description is as §9. The format is functional, cell-based. To be noted: Homo sapiens. Summed up:
as §10

For the molecule `CN(C)c1ccc(C(=C(C#N)c2ccccc2)c2ccc(N(C)C)cc2)cc1`, the Inhibition in assay [1] amounted to 48%. The molecule further registered an Agonism in assay [2] of 85%. Besides, the residual activity in [3] was found to be 88%. The inhibition in assay [4] (concentration not given here) was 57%; in assay [5], 88%.

With `Cc1ccc(/C(=C(\C#N)c2ccc(O)cc2)c2ccc(O)cc2)cc1`, the Inhibition in assay [1] came to 54%. For the same molecule, in assay [2], the Agonism is 73%. Also, the residual activity in [6] is 68%; in assay [4], 68%; in [7] (values are per cent of control), 88%.

`CC/C(=C(/c1ccc(O)cc1)c1ccc(OCCN(C)C)cc1)c1ccccc1`: the Inhibition in [8] stood at 74%. Moreover, the Agonism in assay [2] amounted to 61%. The residual activity in assay [3] is 100%; in assay [9], 14%; in assay [10], 32%.

For the molecule `CC(C)N(CCOc1ccc(C(C#N)=C(c2ccccc2)c2ccccc2)cc1)C(C)C`, the IC30 in [11] amounted to 9 µM; in [14], 10 µM. Further, the results for the Inhibition in assay [12] and in assay [1] were 36% and 30%, respectively. Besides, in assay [13], the RBA is 0.1%. Besides, the Agonism in [2] was 93%. Also, the Antagonism in assay [15] came out at 10%. The molecule also registered an EC50 in assay [16] of 0.011 µM. In addition, the values for the residual activity in assay [3], in assay [7] (values are per cent of control) and in [9] were 103%, 46% and 23%, respectively.

In turn, `CC(C)C(Cl)=C(c1ccc(O)cc1)c1ccc(O)cc1` yielded an IC30 in assay [11] of 7.6 µM. Also, the Inhibition amounted to 45% in assay [12] and 30% in assay [1]. The same molecule displayed an RBA in assay [13] of 70%. Besides, the Agonism in [2] is 96%. Moreover, in assay [15], the Antagonism was 12%. Moreover, the EC50 in assay [16] was 0.00016 µM. Further, the residual activity in assay [3] is 85%; in assay [9], 83%.

For `CC(C)C=C(c1ccc(O)cc1)c1ccc(O)cc1`, the 30% effect level in [11] (IC30) was put at 8.4 µM. Moreover, the Inhibition is on record as 40% in assay [12] and 22% in assay [1]. This molecule also registered an RBA in [13] of 58%. In assay [2], this molecule registered an Agonism of 65%. In addition, the Antagonism in [15] is 5%. In [16], this molecule returned an EC50 of 0.018 µM. In addition, the residual activity in assay [3] was determined as 95%; in assay [9] it was 70%.

For the molecule `NCC(=C(c1ccc(O)cc1)c1ccc(O)cc1)c1ccccc1`, the IC30 in assay [11] was 20 µM. The Inhibition in assay [12] is 24%; in [1], 19%. In addition, in assay [13], the RBA is 9.7%. For the same molecule, the Agonism in assay [2] amounted to 76%. Further, the Antagonism in assay [15] is given as 20%. Besides, in assay [16], a half-maximal effect (EC50) was put at 0.00014 µM. The residual activity was 20% in assay [3], 53% in [9] and 78% in [10].

With `CC/C(=C(/c1ccccc1)c1ccc(OCCN(C)C)cc1)c1ccccc1`, in assay [1], the Inhibition turned out to be 79%. Besides, in assay [2], the Agonism was determined as 100%. In addition, the residual activity in assay [6] was determined as 30%; in assay [7], 36%; in assay [10], 36%.

Turning to `COc1ccc(/C(=C(/C#N)c2ccccc2)c2ccc(O)cc2)cc1`, in assay [1], the Inhibition came to 13%. The molecule also yielded an Agonism in assay [2] of 25%. Further, the residual activity in assay [6], in assay [7] and in assay [10] was 100% throughout.

With `CCN(CC)CCOc1ccc(C(C#N)=C(c2ccc(O)cc2)c2ccc(O)cc2)cc1`, the IC30 in assay [11] came out at 3 µM; in assay [14], 6 µM. Moreover, the values for the Inhibition in assay [12] and in assay [1] were 50% and 68%, respectively. The molecule also registered an IC50 in assay [17] of 0.2 µM. The molecule further returned an Agonism in assay [2] of 45%. Moreover, the Antagonism in assay [15] was found to be 50%. This molecule also showed an EC50 in assay [16] of 0.0008 µM. Further, the residual activity in assay [3] is 105%; in assay [9], 0%; in assay [10] it was 7%.

For the molecule `CC(C)CCOc1ccc(C(=C(C#N)c2ccccc2)c2ccc(OCCC(C)C)cc2)cc1`, the IC30 in assay [11] was 9 µM; in assay [14], more than 10 µM. For the same molecule, the Inhibition was found to be 37% in [12] and 3% in [1]. Further, the IC50 in [17] was more than 1 µM. Moreover, the Agonism in assay [2] is 0%. Also, the Antagonism in [15] came to 0%. This molecule returned a concentration giving a half-maximal response (EC50) in assay [16] of more than 1 µM. Also, the results for the residual activity in assay [3], in assay [9] and in [10] were 78%, 86% and 118%, respectively.

In the case of `CC(C)N(CCOc1ccc(C(=C(C#N)c2ccccc2)c2ccc(OCCN(C(C)C)C(C)C)cc2)cc1)C(C)C`, the results for the IC30 in assay [11] and in assay [14] were 3.2 µM and 2.7 µM, respectively. In addition, the values for the Inhibition in assay [12] and in assay [1] were 89% and 97%, respectively. This molecule had an RBA in [13] of 0.03%. Further, the IC50 in [17] was 0.325 µM. Also, the Agonism in [2] is 29%. In assay [15], the Antagonism is listed as 79%. The molecule further had an EC50 in assay [16] of 0.00084 µM. Further, the values for the residual activity in [3], in [9] and in assay [10] were 85%, 8% and 18%, respectively.

As for `Cc1ccc(/C(=C(\C#N)c2ccccc2)c2ccc(O)cc2)cc1`, the Inhibition in assay [1] came out at 60%. In [2], this molecule showed an Agonism of 53%. Also, the figures for the residual activity in assay [6], in assay [4] and in [7] (values are per cent of control) were 87%, 87% and 119%, respectively.
